Experimental data from different studies.
Compare with care: the assays were run in different laboratories.
PTGS2: Prostaglandin G/H synthase 2 (PTGS2, Homo sapiens, UniProt P35354)
Rock2: Rho-associated protein kinase 2 (Rock2, Rattus norvegicus, UniProt Q62868)
SIGMAR1: Sigma non-opioid intracellular receptor 1 (SIGMAR1, Cavia porcellus, UniProt Q60492)

C=C[C@@]1(C)C=C2CC[C@@H]3[C@](C)(CCC[C@@]3(C)C(=O)O)[C@H]2CC1 — inhibition (PTGS2; enzyme activity; inhibitor; 0.98 µg/mL): 15.2%
CCN1CCN(Cc2ccc(NC(=O)c3ccc(C)c(Oc4ccnc5[nH]ccc45)c3)cc2C(F)(F)F)CC1 — inhibition (Scaffold protein ILK (ILK, Homo sapiens, UniProt Q13418); target engagement in cells; inhibitor; chemoproteomics; Huh-7; 1 µM): -36.8%
O=C(c1ccc(Cl)cc1)N(Cc1ccccc1)C1CCCCC1 — inhibition (Muscarinic acetylcholine receptor M3 (CHRM3, Homo sapiens, UniProt P20309); cell-free assay; 10 µM): -7.8%
O=C1N=C(N2CCCCN2)S/C1=C\c1ccc(F)cc1O — inhibition (5-hydroxytryptamine receptor 1B (Htr1b, Rattus norvegicus, UniProt P28564); ligand displacement; radioligand; 10 µM): < 10%
O=c1cc(-c2ccc(O)c(O)c2)oc2cc(O)cc(O)c12 — inhibition (PTGS2; enzyme activity; inhibitor; 0.49 µg/mL): 45%
CN(C)C1CCN(CC#Cc2nn(C3CCCC3)c3nc(NCc4ccccc4)ncc23)C1 (centres unmarked) — inhibition (Dual specificity tyrosine-phosphorylation-regulated kinase 1A (DYRK1A, Homo sapiens, UniProt Q13627); enzyme activity; inhibitor; FRET; 0.1 µM): 4%
CNC(=O)c1cc(Oc2ccc(NC(=O)Nc3ccc(Cl)c(C(F)(F)F)c3)cc2)ccn1 — inhibition (Rock2; enzyme activity; inhibitor; 10 µM): 44%
O=C(c1ccc(F)cc1)N(Cc1ccccc1)C1CCCCC1 — inhibition (Neuropeptide Y receptor type 2 (NPY2R, Homo sapiens, UniProt P49146); cell-free assay; 10 µM): -14%
COc1cc([C@H]2OC[C@H]3[C@@H]2CO[C@@H]3c2cc(OC)c(O)c(OC)c2)cc(OC)c1O — inhibition (PTGS2; enzyme activity; inhibitor; 0.98 µg/mL): 49.3%
COc1ccc(CCC(C)N2CCc3cc(OC)c(OC)cc3C2)cc1 (centres unmarked) — inhibition (SIGMAR1; ligand displacement; radioligand; 0.1 µM): 11%
Nc1ncnc2c1ncn2[C@@H]1O[C@H](CSCCNC(=O)NCc2ccccc2)[C@@H](O)[C@H]1O — inhibition (Protein arginine N-methyltransferase 7 (PRMT7, Homo sapiens, UniProt Q9NVM4); enzyme activity; inhibitor; radiometric; 10 µM): > 75%
COc1cc(-c2cc(=O)c3c(O)cc(O)cc3o2)ccc1O — inhibition (PTGS2; enzyme activity; inhibitor; 7.81 µg/mL): 58.6%
CC/C(=N\NC(=O)NCc1cccc(O)c1)c1ccc(O)c(C)c1O — inhibition (NPM/ALK (Nucleophosmin/ALK tyrosine kinase receptor) (NPM1/ALK, Homo sapiens, UniProt P06748+Q9UM73); enzyme activity; inhibitor; 0.1 µM): -0.4%
Cc1ccc(Nc2nccc(N(C)c3ccc4c(C)n(C)nc4c3)n2)cc1S(N)(=O)=O — inhibition (Rock2; enzyme activity; inhibitor; 0.3 µM): 11%
COc1ccc(-c2cc(=O)c3c(O)cc(O[C@@H]4O[C@H](CO)[C@@H](O)[C@H](O)[C@H]4O)cc3o2)cc1O — inhibition (PTGS2; enzyme activity; inhibitor; 0.24 µg/mL): 39.7%
CNC(=O)[C@@]12C[C@@H]1[C@@H](n1cnc3c(NC)nc(C#Cc4ccc(Cl)s4)nc31)[C@H](O)[C@@H]2O — inhibition (SIGMAR1; ligand displacement; radioligand; 10 µM): 60 to 70%
CN(Cc1ccc(NC(=O)C2=Cc3cc(-c4ccc(OCCCCCCCF)cc4)ccc3CCC2)cc1)C1CCOCC1 — inhibition (SIGMAR1; ligand displacement; radioligand; 10 µM): 14%
